Assay results as given in ChEMBL document CHEMBL3286111, “Tryptophan hydroxylase 1 (Tph-1)-targeted bone anabolic agents for osteoporosis” (J Med Chem, 2014).
Activity calls are given as the source filed them. The calls are words filed in the database; no cut-off is given here.

Tests used:
[1] = Cytotoxicity against rat RBL2H3 cells by MTT assay; assay type: cell-based; set-up: concentration or dose not given beside the values; conditions: rbl-2h3
Outline: (§1)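 RBL2H3 cells (α-MEM) or PC12 cells (D-MEM), both with 10% FBS, treated at a single dose in 0.1% DMSO; 0.1% DMSO control; 37 °C, 5% CO2. MTT (5 mg/mL) added 4 h before the end, then SDS/DMF lysis buffer (pH 7.2) for 6 h; absorbance read at 570 nm. Cytotoxicity % calculated from background-corrected OD versus control.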

[2] = Cytotoxicity against rat PC12 cells by MTT assay; assay type: cell-based; conditions: pc-12; outline: as §1
Rattus norvegicus [3] = test: Antiosteoporotic activity in ovariectomized po dosed rat assessed as decrease in serum serotonin level administered for 30 days by HPLC analysis; assay type: functional, organism-based
Outline: (§2)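 Female rats, 12 weeks old (220 g), bilateral ovariectomy under ip pentobarbital; from 3 days after surgery, 9a given orally once daily at 1, 10 or 20 mg/kg in 5% ethanol/95% water for 30 days, n = 8. Serum (HClO4-deproteinized) or brain homogenate (HClO4 plus NaH2PO4/acetonitrile) run on RP-C18 HPLC with fluorescence detection (ex 290/em 330 nm).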

Rattus norvegicus [4] = test: Effect on brain serotonin level in ovariectomized rat at 1 to 20 mg/kg/day, po for 30 days by RP-HPLC analysis; assay type: functional, organism-based; outline: as §2
Rattus norvegicus [5] = test: Antiosteoporotic activity in ovariectomized rat assessed as decrease in gut serotonin level at 10 mg/kg, po qd for 7 days by HPLC analysis relative to control; assay type: functional; set-up: scale not given: the % may be the effect or the level left
Outline: (§3)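 Female rats, 12 weeks old (220 g), underwent bilateral ovariectomy under ip pentobarbital; sham controls included; n = 5 per group. Oral dosing in vehicle of 5% ethanol/95% water began 3 days post-surgery, once daily for 7 days. Small intestine (jejunum, ileum) was homogenised in 5% HClO4 and mobile phase. Serotonin was read by C18 HPLC with fluorescence detection (ex 290/em 330 nm).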

Rattus norvegicus [6] = test: Antiosteoporotic activity in ovariectomized rat assessed as decrease in gut serotonin level at 20 mg/kg, po qd for 7 days by HPLC analysis relative to control; assay type: functional; set-up: scale not given: the % may be the effect or the level left; outline: as §3
Brain = test: Drug uptake in ovariectomized rat brain at 10 to 20 mg/kg, po qd for 7 days by LC-MS analysis; assay type: ADME, organism-based; set-up: dose 10-20 mg/kg, route oral; conditions: in vivo, 168 h
Outline: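 OVX rats given oral 9a at 10 or 20 mg/kg once daily for 7 days, starting 3 days after surgery, n = 5. Brain homogenate (about 2.0 g) extracted with 5% HClO4 and ethyl acetate, centrifuged; the organic layer was dried and analysed by LC-MS/MS (limit of detection 12.4 pg).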

Rattus norvegicus [7] = test: Antiosteoporotic activity in ovariectomized rat assessed as increase in trabecular bone volume fraction at 1 mg/kg/day, po for 30 days by microcomputed tomographic analysis; assay type: functional, organism-based; conditions: Trabecula
Outline: (§4)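 Ovariectomized 12-week-old female rats dosed orally once daily with 9a (1, 10, 20 mg/kg/day, 5% ethanol vehicle) for 30 days, beginning 3 days after surgery, n = 8 per group. Lumbar vertebrae were collected after CO2 euthanasia and scanned by micro-CT for BV/TV, Tb.Th, Tb.N, Tb.Sp and BMD.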

Rattus norvegicus [8] = test: Antiosteoporotic activity in ovariectomized rat assessed as increase in trabecular thickness at 1 mg/kg/day, po for 30 days by microcomputed tomographic analysis; assay type: functional, organism-based; conditions: Trabecula; outline: as §4
Rattus norvegicus [9] = test: Antiosteoporotic activity in ovariectomized rat assessed as increase in trabecular number at 1 mg/kg/day, po for 30 days by microcomputed tomographic analysis; assay type: functional, organism-based; conditions: Trabecula; outline: as §4
Rattus norvegicus [10] = test: Antiosteoporotic activity in ovariectomized rat assessed as increase in bone mineral density at 1 mg/kg/day, po for 30 days by microcomputed tomographic analysis; assay type: functional, organism-based; outline: as §4
Rattus norvegicus [11] = test: Antiosteoporotic activity in ovariectomized rat assessed as decrease in trabecular separation at 1 mg/kg/day, po for 30 days by microcomputed tomographic analysis; assay type: functional, organism-based; conditions: Trabecula; outline: as §4
Rattus norvegicus [12] = test: Antiosteoporotic activity in ovariectomized rat assessed as increase in bone mineral density at 10 to 20 mg/kg/day, po for 30 days by microcomputed tomographic analysis relative to control; assay type: functional
Outline: (§5)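 Female rats, 12 weeks old, underwent bilateral ovariectomy; sham, OVX-vehicle and ip PTH 20 μg/kg/day groups were included; n = 8. Oral dosing at 1, 10 and 20 mg/kg/day in 5% ethanol/95% water began 3 days post-surgery, once daily for 30 days. Lumbar vertebrae were scanned by μCT for BV/TV, Tb.Th, Tb.N, Tb.Sp and BMD.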

Rattus norvegicus [13] = test: Antiosteoporotic activity in ovariectomized rat assessed as increase in trabecular bone volume fraction at 10 to 20 mg/kg/day, po for 30 days by microcomputed tomographic analysis relative to control; assay type: functional, Trabecula; outline: as §5
Rattus norvegicus [14] = test: Antiosteoporotic activity in ovariectomized rat assessed as increase in trabecular number at 10 to 20 mg/kg/day, po for 30 days by microcomputed tomographic analysis relative to control; assay type: functional, Trabecula; outline: as §5
Rattus norvegicus [15] = test: Antiosteoporotic activity in ovariectomized rat assessed as increase in trabecular thickness at 10 to 20 mg/kg/day, po for 30 days by microcomputed tomographic analysis relative to control; assay type: functional, Trabecula; outline: as §5
Rattus norvegicus [16] = test: Antiosteoporotic activity in ovariectomized rat assessed as decrease in trabecular separation at 10 to 20 mg/kg/day, po for 30 days by microcomputed tomographic analysis relative to control; assay type: functional, Trabecula; set-up: scale not given: the % may be the effect or the level left; outline: as §5
Rattus norvegicus [17] = test: Antiosteoporotic activity in ovariectomized po dosed rat assessed as increase in serum P1NP level administered for 30 days by ELISA; assay type: functional, organism-based
Outline: (§6)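 OVX female rats (12 weeks old), oral 9a at 1, 10 or 20 mg/kg per day in 5% ethanol vehicle, starting 3 days post-surgery, for 30 days, n = 8. Serum was taken at the end, centrifuged and stored at −20 °C. P1NP or CTX-1 was measured by ELISA kit and reported as means ± SD.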

Rattus norvegicus [18] = test: Antiosteoporotic activity in ovariectomized rat assessed as decrease in serum CTX-1 level at 10 to 20 mg/kg/day, po for 30 days by ELISA; assay type: functional, organism-based; outline: as §6
Rattus norvegicus [19] = test: Effect on endometrial luminal epithelium with undeveloped endometrial gland in ovariectomized rat at 10 to 20 mg/kg/day, po for 30 days by hematoxylin-eosin staining-based light microscopic analysis; assay type: ADME, organism-based; set-up: route oral; conditions: in vivo, 720 h
Outline: (§7)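 OVX rats dosed orally with 9a (1, 10, 20 mg/kg/day) for 30 days from 3 days post-surgery. Uteri and livers were collected at the end, then sectioned, stained and examined by light microscopy for endometrial luminal epithelium, glands and liver morphology/pathology.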

Rattus norvegicus [20] = test: Effect on liver morphology in ovariectomized rat at 10 to 20 mg/kg/day, po for 30 days by hematoxylin-eosin staining-based light microscopic analysis; assay type: ADME, organism-based; set-up: route oral; conditions: in vivo, 720 h; outline: as §7
Rattus norvegicus [21] = test: Effect on liver pathology in ovariectomized rat at 10 to 20 mg/kg/day, po for 30 days by hematoxylin-eosin staining-based light microscopic analysis; assay type: ADME, organism-based; set-up: route oral; conditions: in vivo, 720 h; outline: as §7

SMILES: CCOC(=O)CNC(=O)[C@]12CC[C@@H](C)[C@H](C)[C@H]1C1=CC[C@@H]3[C@@]4(C)Cc5nc6ccccc6nc5C(C)(C)[C@@H]4CC[C@@]3(C)[C@]1(C)CC2
- Activity [1]: 1%
- Activity [2]: Non-toxic
- Activity (Rattus norvegicus [3]): Dose-dependent effect
- Activity (Rattus norvegicus [4]): inactive
- Activity (Rattus norvegicus [5]): 34%
- Activity (Rattus norvegicus [6]): 36%
- Drug uptake (Brain): Not Active
- Activity (Rattus norvegicus [7]): inactive
- Activity (Rattus norvegicus [8]): inactive
- Activity (Rattus norvegicus [9]): inactive
- Activity (Rattus norvegicus [10]): inactive
- Activity (Rattus norvegicus [11]): inactive
- Activity (Rattus norvegicus [12]): 22.6%
- Activity (Rattus norvegicus [13]): 28%
- Activity (Rattus norvegicus [14]): 43.3%
- Activity (Rattus norvegicus [15]): 24%
- Activity (Rattus norvegicus [16]): -24.9%
- Activity (Rattus norvegicus [17]): Dose-dependent effect
- Activity (Rattus norvegicus [18]): inactive
- Activity (Rattus norvegicus [19]): Non-toxic
- Activity (Rattus norvegicus [20]): Non-toxic
- Activity (Rattus norvegicus [21]): Non-toxic
